Laboratory results from ChEMBL document CHEMBL5653631, “A Potent and Selective ULK1 Inhibitor Suppresses Autophagy and Sensitizes Cancer Cells to Nutrient Stress” (iScience, 2018).
One block for each compound: values may come before it.

What was measured:
[1] = molecular target: Serine/threonine-protein kinase B-raf (Homo sapiens) (UniProt P15056); test: Inhibition of human recombinant BRAF at 500 nM in presence of ATP by radiometric assay relative to control
How it was run: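 Part of a radiometric in vitro activity panel of 327 recombinant human kinases. Each kinase was tested in duplicate at one inhibitor concentration. Activity remaining was expressed as a percentage of the vehicle control, and percent inhibition was taken as 100 minus that value.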

[2] = molecular target: Tyrosine-protein kinase Lyn (Homo sapiens) (UniProt P07948); test: Inhibition of human recombinant LYN at 500 nM in presence of ATP by radiometric assay relative to control
[3] = molecular target: T1, Serine/threonine-protein kinase Sgk3 (Homo sapiens) (UniProt Q96BR1); test: Inhibition of human recombinant SGK3 at 500 nM related to control ULK1
T1 sequence (whole entry): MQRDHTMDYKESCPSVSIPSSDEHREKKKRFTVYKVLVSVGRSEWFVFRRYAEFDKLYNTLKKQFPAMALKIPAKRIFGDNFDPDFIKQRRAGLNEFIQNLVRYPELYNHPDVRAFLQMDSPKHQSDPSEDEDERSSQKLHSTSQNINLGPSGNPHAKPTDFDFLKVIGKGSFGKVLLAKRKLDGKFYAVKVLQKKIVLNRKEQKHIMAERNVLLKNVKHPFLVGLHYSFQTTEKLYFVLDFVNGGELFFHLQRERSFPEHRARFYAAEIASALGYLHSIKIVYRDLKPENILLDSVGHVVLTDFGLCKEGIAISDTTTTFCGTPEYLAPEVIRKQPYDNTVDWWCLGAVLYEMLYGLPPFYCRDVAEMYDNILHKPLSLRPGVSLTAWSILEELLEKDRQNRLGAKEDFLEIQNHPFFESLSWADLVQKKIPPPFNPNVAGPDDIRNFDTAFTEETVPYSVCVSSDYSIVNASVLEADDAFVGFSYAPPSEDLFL

[4] = molecular target: T2, Serine/threonine-protein kinase haspin (Homo sapiens) (UniProt Q8TF76); test: Inhibition of human recombinant Haspin at 15 nM related to control ULK1
T2 sequence (whole entry): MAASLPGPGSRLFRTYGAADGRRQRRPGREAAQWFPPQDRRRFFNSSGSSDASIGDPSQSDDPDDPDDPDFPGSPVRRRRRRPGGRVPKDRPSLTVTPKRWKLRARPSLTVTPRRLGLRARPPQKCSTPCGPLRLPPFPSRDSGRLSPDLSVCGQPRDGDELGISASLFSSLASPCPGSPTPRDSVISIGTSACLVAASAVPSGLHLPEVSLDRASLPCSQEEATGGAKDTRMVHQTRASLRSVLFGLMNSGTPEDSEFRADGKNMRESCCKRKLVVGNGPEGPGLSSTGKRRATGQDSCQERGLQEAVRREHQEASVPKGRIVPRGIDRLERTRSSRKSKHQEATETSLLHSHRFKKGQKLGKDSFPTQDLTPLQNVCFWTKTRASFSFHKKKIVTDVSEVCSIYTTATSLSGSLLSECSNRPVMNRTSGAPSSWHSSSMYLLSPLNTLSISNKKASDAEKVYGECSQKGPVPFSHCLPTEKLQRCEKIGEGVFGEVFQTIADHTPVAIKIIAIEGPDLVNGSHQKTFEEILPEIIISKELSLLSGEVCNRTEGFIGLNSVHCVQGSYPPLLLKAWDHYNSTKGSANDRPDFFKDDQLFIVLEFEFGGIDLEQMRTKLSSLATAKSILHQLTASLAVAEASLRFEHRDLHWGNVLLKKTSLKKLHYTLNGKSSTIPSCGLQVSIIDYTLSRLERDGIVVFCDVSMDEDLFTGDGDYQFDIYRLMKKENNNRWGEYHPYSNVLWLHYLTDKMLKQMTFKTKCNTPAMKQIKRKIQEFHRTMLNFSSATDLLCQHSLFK

[5] = molecular target: Serine/threonine-protein kinase Chk2 (Homo sapiens) (UniProt O96017); test: Inhibition of human recombinant CHK2 at 15 nM related to control ULK1
[6] = molecular target: Calcium/calmodulin-dependent protein kinase type 1D (Homo sapiens) (UniProt Q8IU85); test: Inhibition of human recombinant CaMK1d at 15 nM in presence of ATP by radiometric assay relative to control
[7] = molecular target: T3, Serine/threonine-protein kinase D3 (Homo sapiens) (UniProt O94806); test: Inhibition of human recombinant PKD3 at 15 nM related to control ULK1
T3 sequence (whole entry): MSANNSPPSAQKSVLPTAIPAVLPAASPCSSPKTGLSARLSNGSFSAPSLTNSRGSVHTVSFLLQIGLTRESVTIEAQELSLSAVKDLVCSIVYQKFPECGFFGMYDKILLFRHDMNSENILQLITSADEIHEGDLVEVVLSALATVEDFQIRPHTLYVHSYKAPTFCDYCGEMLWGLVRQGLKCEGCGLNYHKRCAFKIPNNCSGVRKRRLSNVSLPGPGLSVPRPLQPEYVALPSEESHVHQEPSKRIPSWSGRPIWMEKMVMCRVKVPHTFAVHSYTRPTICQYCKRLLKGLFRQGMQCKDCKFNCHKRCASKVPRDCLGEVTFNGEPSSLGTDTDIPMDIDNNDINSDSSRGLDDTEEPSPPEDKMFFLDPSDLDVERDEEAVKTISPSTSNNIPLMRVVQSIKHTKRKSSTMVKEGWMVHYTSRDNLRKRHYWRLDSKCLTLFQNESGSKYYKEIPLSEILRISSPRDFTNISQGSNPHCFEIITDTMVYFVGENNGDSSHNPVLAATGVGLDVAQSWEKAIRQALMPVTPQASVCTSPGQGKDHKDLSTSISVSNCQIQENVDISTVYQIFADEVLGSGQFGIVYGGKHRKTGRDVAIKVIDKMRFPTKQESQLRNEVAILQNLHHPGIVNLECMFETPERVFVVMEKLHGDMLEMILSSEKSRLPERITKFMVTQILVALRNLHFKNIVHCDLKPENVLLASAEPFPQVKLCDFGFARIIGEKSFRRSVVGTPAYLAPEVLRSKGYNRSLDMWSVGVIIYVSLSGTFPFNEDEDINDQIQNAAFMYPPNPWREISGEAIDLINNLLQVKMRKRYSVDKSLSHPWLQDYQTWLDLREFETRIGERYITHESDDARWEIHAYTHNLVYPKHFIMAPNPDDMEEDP

[8] = molecular target: Serine/threonine-protein kinase PAK 2 (Homo sapiens) (UniProt Q13177); test: Inhibition of human recombinant PAK2 at 40 nM related to control ULK1
Serine/threonine-protein kinase PAK 2 (Homo sapiens), sequence (Q13177 whole entry): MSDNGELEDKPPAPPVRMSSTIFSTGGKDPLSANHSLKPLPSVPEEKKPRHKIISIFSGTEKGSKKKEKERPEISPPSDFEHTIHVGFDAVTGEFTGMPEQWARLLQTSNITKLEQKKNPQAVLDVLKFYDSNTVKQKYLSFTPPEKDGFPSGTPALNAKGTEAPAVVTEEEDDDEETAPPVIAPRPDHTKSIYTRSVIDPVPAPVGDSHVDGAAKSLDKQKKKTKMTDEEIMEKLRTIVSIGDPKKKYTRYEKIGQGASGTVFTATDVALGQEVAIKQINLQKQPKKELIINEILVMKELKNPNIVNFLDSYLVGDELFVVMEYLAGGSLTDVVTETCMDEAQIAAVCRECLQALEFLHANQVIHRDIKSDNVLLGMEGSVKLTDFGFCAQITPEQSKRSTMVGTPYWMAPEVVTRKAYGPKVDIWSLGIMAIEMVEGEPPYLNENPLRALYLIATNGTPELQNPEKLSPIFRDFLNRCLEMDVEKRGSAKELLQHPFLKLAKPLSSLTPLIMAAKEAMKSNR

Serine/threonine-protein kinase Chk2 (Homo sapiens), sequence (O96017 whole entry): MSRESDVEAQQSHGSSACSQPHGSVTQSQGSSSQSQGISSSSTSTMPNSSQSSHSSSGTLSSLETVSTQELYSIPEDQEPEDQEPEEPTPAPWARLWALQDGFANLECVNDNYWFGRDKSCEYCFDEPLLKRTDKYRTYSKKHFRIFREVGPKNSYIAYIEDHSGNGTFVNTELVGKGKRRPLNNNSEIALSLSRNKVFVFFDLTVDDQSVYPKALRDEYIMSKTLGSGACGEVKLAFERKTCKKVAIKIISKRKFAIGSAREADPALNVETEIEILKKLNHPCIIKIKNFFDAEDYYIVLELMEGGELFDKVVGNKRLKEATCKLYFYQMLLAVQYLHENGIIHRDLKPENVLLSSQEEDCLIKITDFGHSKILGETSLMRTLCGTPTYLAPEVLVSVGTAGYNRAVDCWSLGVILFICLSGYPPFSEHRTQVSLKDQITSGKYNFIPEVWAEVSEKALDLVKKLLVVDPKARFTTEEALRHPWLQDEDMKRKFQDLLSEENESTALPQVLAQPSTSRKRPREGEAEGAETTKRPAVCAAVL
Serine/threonine-protein kinase B-raf (Homo sapiens), sequence (P15056 whole entry): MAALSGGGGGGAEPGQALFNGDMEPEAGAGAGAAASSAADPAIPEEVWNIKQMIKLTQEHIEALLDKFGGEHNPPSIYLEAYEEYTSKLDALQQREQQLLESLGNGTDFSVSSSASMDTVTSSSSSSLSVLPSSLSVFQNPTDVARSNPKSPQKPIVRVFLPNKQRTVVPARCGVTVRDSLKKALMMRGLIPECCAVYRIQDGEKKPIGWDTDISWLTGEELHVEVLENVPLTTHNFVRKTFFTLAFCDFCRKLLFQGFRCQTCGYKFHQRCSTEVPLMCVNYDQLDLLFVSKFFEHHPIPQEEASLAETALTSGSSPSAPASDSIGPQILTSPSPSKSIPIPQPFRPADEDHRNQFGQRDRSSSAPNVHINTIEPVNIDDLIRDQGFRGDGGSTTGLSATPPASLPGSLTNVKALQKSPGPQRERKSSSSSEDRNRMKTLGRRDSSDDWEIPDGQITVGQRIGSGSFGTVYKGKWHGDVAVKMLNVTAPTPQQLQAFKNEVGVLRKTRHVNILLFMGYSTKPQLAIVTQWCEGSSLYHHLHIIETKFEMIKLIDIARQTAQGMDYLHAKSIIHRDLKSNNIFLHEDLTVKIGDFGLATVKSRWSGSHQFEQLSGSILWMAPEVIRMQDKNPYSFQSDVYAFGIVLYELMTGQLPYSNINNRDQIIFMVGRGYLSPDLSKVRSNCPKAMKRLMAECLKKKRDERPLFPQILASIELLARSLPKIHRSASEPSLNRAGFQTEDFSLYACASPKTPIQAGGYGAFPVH
Tyrosine-protein kinase Lyn (Homo sapiens), sequence (P07948 2-512 limits assumed): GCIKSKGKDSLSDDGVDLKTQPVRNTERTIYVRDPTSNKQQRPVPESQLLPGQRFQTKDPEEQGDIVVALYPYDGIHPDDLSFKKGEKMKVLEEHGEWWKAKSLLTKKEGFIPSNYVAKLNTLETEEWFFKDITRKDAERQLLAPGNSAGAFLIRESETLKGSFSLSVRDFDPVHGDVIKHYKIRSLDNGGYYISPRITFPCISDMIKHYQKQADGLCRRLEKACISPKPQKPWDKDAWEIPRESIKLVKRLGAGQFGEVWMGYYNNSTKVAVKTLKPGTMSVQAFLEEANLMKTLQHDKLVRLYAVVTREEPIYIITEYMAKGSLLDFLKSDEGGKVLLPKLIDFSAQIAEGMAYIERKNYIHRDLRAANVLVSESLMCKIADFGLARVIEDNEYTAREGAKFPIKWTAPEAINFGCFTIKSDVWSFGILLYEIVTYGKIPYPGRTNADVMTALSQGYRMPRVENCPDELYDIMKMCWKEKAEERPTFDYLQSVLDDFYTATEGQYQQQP
Calcium/calmodulin-dependent protein kinase type 1D (Homo sapiens), sequence (Q8IU85 whole entry, looked up): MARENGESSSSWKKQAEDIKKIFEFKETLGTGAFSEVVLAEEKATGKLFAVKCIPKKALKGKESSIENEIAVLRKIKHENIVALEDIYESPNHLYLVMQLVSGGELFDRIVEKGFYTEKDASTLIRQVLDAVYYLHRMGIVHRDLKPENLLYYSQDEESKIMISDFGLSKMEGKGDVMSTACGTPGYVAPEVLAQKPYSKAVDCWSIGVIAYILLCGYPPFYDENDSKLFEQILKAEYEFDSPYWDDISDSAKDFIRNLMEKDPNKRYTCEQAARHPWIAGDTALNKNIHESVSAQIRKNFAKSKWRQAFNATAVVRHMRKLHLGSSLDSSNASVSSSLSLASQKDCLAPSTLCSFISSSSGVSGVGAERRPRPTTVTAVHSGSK

inhibition [1]: 8% | inhibition [2]: 30% | fold change (FC) [3]: 0.01
SMILES: CNC(=O)c1ccccc1Oc1nc(Nc2cc(OC)c(OC)c(OC)c2)ncc1Br

fold change (FC) [4]: 0 | fold change (FC) [5]: 0 | inhibition [6]: 0% | fold change (FC) [7]: 0.08
SMILES: CC(C)[C@H](NC(=O)c1cc(-c2cnn3cc(-c4ccc(OCCN5CCCCC5)cc4)cnc23)cs1)C(F)(F)F

fold change (FC) [8]: 0
SMILES: O=C(N[C@@H](C1CC1)C(F)(F)F)c1cc(-c2cnn3cc(-c4ccc(F)cc4)cnc23)cs1
